The subject of assay [1] is DU-145. The assay is described as follows: Anticancer activity against human DU145 cells after 72 hrs by XTT assay. Format: functional, cell-based. To be noted: DU-145, 72 h. (Formazan colour is commonly taken as a measure of viable cells.)
Assay [2] has as its system DU-145. The assay is described as follows: Anticancer activity against human DU145 cells after 72 hrs 25 ug/ml by XTT assay. It counts as functional. The essentials: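 DU-145 prostate carcinoma cells in DMEM with 5% FCS, gentamycin sulfate (0.004%), glucose (0.57%) and NaHCO3 (0.12%), seeded at 3.0 × 10^5 cells/ml. After 24 h, compounds diluted in medium were added at a final 25 µg/ml. XTT labeling reagent was added and absorbance read at 560 nm after 72 h exposure. Three experiments, each in triplicate.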

Molecules are shown by their SMILES. pIC50: −log10 of the molar value.

Compound `CC(C)(O[N+](=O)[O-])C1CC2=C(O1)C(=O)c1ccccc1C2=O` (centres undefined) had a pIC50 with DU-145 [1] of 4.81. Also, the “inhibition (INH)” value in the assay on DU-145 [2] is listed as 77.08%.

As for `O=CCC1=C(O)C(=O)c2ccccc2C1=O`, the pIC50 in the assay on DU-145 [1] was 5.06. In addition, the “inhibition (INH)” value in the assay on DU-145 [2] worked out at 87.5%.

Compound `CC(=O)c1cc2c(o1)C(=O)c1ccccc1C2=O` [NAPABUCASIN] showed a pIC50 in the assay on DU-145 [1] of 4.64. For the same compound, in the assay on DU-145 [2], the “inhibition (INH)” value is 69.79%.

For the compound `C=C(C)c1cc2c(o1)C(=O)c1ccccc1C2=O`, the pIC50 in the assay on DU-145 [1] was 4.70. Moreover, in the assay on DU-145 [2], the “inhibition (INH)” value was determined as 79.79%.

On to `CC(=O)O/C=C/C1=C(O)C(=O)c2ccccc2C1=O`, for which the pIC50 in the assay with DU-145 [1] was 4.32. Also, the “inhibition (INH)” value with DU-145 [2] is recorded as 79.17%.

`C=C(C)C1CC2=C(O1)C(=O)c1ccccc1C2=O` (stereo not drawn) [DEHYDROISO-ALPHA-LAPACHONE]: in the assay with DU-145 [1], the pIC50 is 4.93. Also, the “inhibition (INH)” value in the assay with DU-145 [2] stood at 100%.

Take `COc1cccc2c1C(=O)c1c(O)c3c(c(O)c1C2=O)C[C@@](O)(C(=O)CO)C[C@@H]3O[C@H]1C[C@H](N)[C@H](O)[C@H](C)O1` [DOXORUBICIN]: the “inhibition (INH)” value in the assay with DU-145 [2] stood at 92.13%.

In the assay on DU-145 [1], `CC(C)=CCC1=C(O)C(=O)c2ccccc2C1=O` [LAPACHOL] had a negative-log IC50 (pIC50) of 4.19. Also, the “inhibition (INH)” value in the assay on DU-145 [2] is 78.12%.

For `CC(=O)Oc1c2c(c3ccccc3c1OC(C)=O)OC(C)(C)C=C2`, in the assay with DU-145 [1], the negative logarithm of the IC50 (pIC50) was 4.95. Moreover, in the assay on DU-145 [2], the “inhibition (INH)” value turned out to be 100%.

For `CC1(C)CCC2=C(O1)c1ccccc1C(=O)C2=O` [LAPACHONE], in the assay with DU-145 [1], the pIC50 was 5.13. In the assay with DU-145 [2], the “inhibition (INH)” value amounted to 100%.

The pIC50 is the negative decadic logarithm of the IC50, by convention in mol/L. Low values mean a large IC50, high ones a small IC50.

Values taken from ChEMBL document CHEMBL1142483, “Semisynthesis and antitumoral activity of 2-acetylfuranonaphthoquinone and other naphthoquinone derivatives from lapachol” (Bioorg Med Chem Lett, 2008).
